Source: PubChem
Sampled rows, rich in hits. Any-hit rate of the full collection: about 3.8%.
HSF-1 act: HSF-1 activators, primary screen, NIH3T3-HGL cells, MG132 stress, luminescence, single point. NIH3T3-HGL HSF-1 luciferase reporter, 8 h; 100% = twice DMSO control signal. activation, % at 9 µM. 300,000 tested, 1.7% active;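 active means mean replicate activation of at least 50% with a set share of replicates each reaching 50%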
HSF1 inhib: HSF1 inhibitors in luciferase reporter cells, primary screen, cell-based, NIH3T3, luminescence; NIH3T3-HGL HSE-luciferase, MG132-induced, luminescence 8 h; hits give low values; activity change, negative = inhibition, % at 7.5 µM (by protocol); 300,000 tested, 0.77% active; AID 2098, 2009;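 active means more than half of replicate wells show activity change below -50%, luminescence cut by over half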;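 further: luciferase reports HSF-1 transcriptional activity via heat shock element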
HSP90 refold inh: HSP90 inhibitors, primary screen, cell lysate, luminescence; Rabbit reticulocyte lysate, luciferase refolding luminescence, 3 h; inhibition, % at 5.6 µM; 290,000 tested, 0.91% active;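 active means inhibition above the screen-wide mean plus 3 SD, computed separately per campaign, cut at about 16% in these data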;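 further: inhibitors lower the luminescence because luciferase stays unfolded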
Lipid droplet: inhibitors of hepatocyte lipid droplet formation, primary screen, imaging, high-throughput imaging, BODIPY stain | 240,000 tested, 0.4% active | AML12 mouse hepatocytes, oleate lipid droplets | AID 1656, 2009 | inhibition, % at 6.5 µM;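 active means lipid droplet intensity inhibited by at least 50%, with more than 500 cells counted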
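Material – mouse AML12 hepatocyte cell line, fixed after treatment · Compound dosing – one dose, 6.5 µM compound · Times – compound with oleate, overnight · Measured by – Image-based BODIPY and DAPI two-channel analysis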
HCV NS3 hel inh: inhibitors of HCV NS3 helicase, primary screen, biochemical, Cy5 molecular beacon fluorescence. 290,000 tested, 0.56% active. NS3 helicase DNA unwinding. Hepatitis C virus NS3 helicase. inhibition, % at 10.9 µM;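 active means inhibition above the mean of all tested compounds plus 3 SD, set per campaign, cut at about 35% in these data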
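assay system = NS3 helicase fragment of HCV | buffer or medium = MOPS pH 6.5, MgCl2, DTT, Tween20, BSA | timing = 60 min unwinding reaction at 25 °C after ATP addition | signal = Cy5 beacon fluorescence read at start and 1 h | read-out basis = % inhibition of unwinding | control set = low DMSO, high thioflavine S at 110 µM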
Hep lipid conf: hepatocyte lipid droplet accumulation inhibitors, confirmation, imaging, AML12 mouse hepatocytes, single concentration, high-content | BODIPY lipid droplet imaging; droplets induced with 100 µM oleic acid | 870 tested, 65% active | AID 463183, 2010 | inhibition, % at 5.2 µM | shares compounds with Lipid droplet;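 active means inhibition of lipid droplet metric at least 50%, with more than 300 cells in each of four replicates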
AML12 tox img: AML12 hepatocyte cytotoxicity, counter-screen for hepatic lipid droplet formation project, imaging, DAPI nuclear morphology imaging | z-score at 5 µM | AML12 mouse hepatocytes; hits give high values; cells fed 100 µM oleate overnight | 870 tested, 3% active | AID 463200, 2010 | shares compounds with Lipid droplet; in the data active means z-score above about 6.3;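 further: compound exposure lasted overnight at 37 °C before fixation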
AML12 tox ATP: AML12 hepatocyte cytotoxicity, confirmation, cytotoxicity control for hepatic lipid droplet formation project, cell-based, single concentration | shares compounds with Lipid droplet | AML12 mouse hepatocyte viability, ATP luminescence; cells loaded with 100 µM oleic acid | cytotoxicity, % at 50 µM | 530 tested, under 10 active | AID 463219, 2010;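 active means cytotoxicity above 50% in each of four replicates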;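 further: compound exposure lasted overnight at 37 °C before the ATP read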
Each line names hits and unclear results; the compound was inactive in the other large screens (follow-up assays come after a bar, where shown).

O=C(CCN1C(=O)[C@@H]2Cc3ccccc3CN2C1=O)N[C@@H](Cc1ccccc1)C(=O)O	none
O=[N+]([O-])c1ccccc1/C=C/C=N/Nc1ccc(S(=O)(=O)Nc2ccc(Cl)cc2)cc1[N+](=O)[O-]	Lipid droplet 60 | Hep lipid conf inactive | AML12 tox img inactive | AML12 tox ATP inactive
C/C(=N\Nc1ccc(S(=O)(=O)Nc2ccccc2)cc1[N+](=O)[O-])c1ccc(N2CCOCC2)cc1	Lipid droplet 51 (no result: HSF-1 act, HSF1 inhib) | Hep lipid conf 72 | AML12 tox img inactive | AML12 tox ATP inactive
CC(CC(=O)c1cccs1)CC(=O)c1cccs1	none
CC(/C=C1\SC(=S)N(CC(=O)N2CCN(c3ccccc3)CC2)C1=O)=C\c1ccccc1	none
Cc1ccc(S(N)(=O)=O)cc1NC(=O)c1ccc2c3c(cccc13)CC2	none
Cc1ccc(-c2nc3cc(NC(=O)C(C)C)ccc3o2)cc1	none
CCOc1ccccc1NC(=O)N1CCCC1C(=O)NCc1cccs1 (centres undefined)	Lipid droplet 74 | Hep lipid conf 94 | AML12 tox img inactive | AML12 tox ATP inactive
COC(=O)c1sc(-c2cccs2)cc1NC(=O)/C=C/C(=O)O	none
CCOc1ccc(CCNC(=O)CCS(=O)(=O)c2ccc(OC)cc2)cc1OCC	Lipid droplet 84 | Hep lipid conf 97 | AML12 tox img inactive | AML12 tox ATP inactive
CCOC(=O)N1CCN(C(=O)CSCC(=O)Nc2nc(-c3cccs3)cs2)CC1	Lipid droplet 79 | Hep lipid conf 97 | AML12 tox img inactive | AML12 tox ATP inactive
CC(C)Oc1ccc(/C=N/NC(=O)c2nnn(-c3nonc3N)c2CN(C)c2ccccc2)cc1	none
CCOC(=O)C1CCN(C(=O)C2(NC(=O)Nc3ccc(F)cc3F)CCCCC2)CC1	Lipid droplet 69 | Hep lipid conf 97 | AML12 tox img inactive | AML12 tox ATP inactive
CCOc1ccc(CCNC(=O)C2CCN(S(=O)(=O)N3CC(C)CC(C)C3)CC2)cc1OCC (centres undefined)	Lipid droplet 82 | Hep lipid conf inactive | AML12 tox img inactive
O=C(Cc1cccc2ccccc12)Nc1nc(-c2cccc([N+](=O)[O-])c2)cs1	Lipid droplet 68 | Hep lipid conf 100 | AML12 tox img inactive | AML12 tox ATP inactive
CC(C)Oc1ccc(C(=O)OC(C)C(=O)Nc2nc(-c3cccc([N+](=O)[O-])c3)cs2)cc1 (centres undefined)	Lipid droplet 91 | Hep lipid conf 97 | AML12 tox img inactive | AML12 tox ATP inactive
O=S1(=O)CCN(Cc2csc(-c3cccs3)n2)CC1	none
CCOc1ccc(N2C(=O)CC(C(C)c3ccccc3)C2=O)cc1 (centres undefined)	none
COc1ccc(N/C(=N/c2nc(C)cc(C)n2)NC(=O)c2ccccc2)cc1	none
CC(=O)N1N=C2c3ccccc3CCC2C1c1cccs1 (centres undefined)	none
COCc1cc(C)nc2sc(C(=O)Nc3cccc(OC)c3)c(N)c12	none
CCC1=NN=C(c2ccc(F)cc2)C(c2c[nH]c3ccccc23)N1O (centres undefined)	Lipid droplet 65 | Hep lipid conf inactive | AML12 tox img inactive
COc1ccccc1NC(=O)c1c(N=Cc2ccccc2O)cnn1C	none
CCOc1ncccc1C(=O)OC(C)C(=O)Nc1ccc(CC)cc1 (centres undefined)	Lipid droplet 53 | Hep lipid conf 97 | AML12 tox img inactive | AML12 tox ATP inactive
COc1ccc(-n2c(=O)c3c4c(sc3n(CC(=O)Nc3cc(C)[nH]n3)c2=O)CCC4)c(OC)c1	Lipid droplet 51 (no result: HSF-1 act, HSF1 inhib) | Hep lipid conf inactive | AML12 tox img inactive
CCOC(=O)c1ccc(NC(=O)CSc2nc3c(c(=O)n2-c2ccccc2OC)SCC3)cc1	Lipid droplet 87 (no result: HSP90 refold inh, HCV NS3 hel inh) | Hep lipid conf 105 | AML12 tox img inactive | AML12 tox ATP inactive
CCOc1ccc(CCNC(=O)CN2CCN(Cc3ccc(F)cc3)C2=O)cc1OCC	Lipid droplet 69 | Hep lipid conf 104 | AML12 tox img inactive | AML12 tox ATP inactive
CCOC(=O)c1sc2cc([N+](=O)[O-])cc(SCCO)c2c1N	Lipid droplet 52 | Hep lipid conf 61 | AML12 tox img inactive
COC(=O)COc1cccc(NC(=O)c2ccc(Cl)cc2)c1	Lipid droplet 51 | Hep lipid conf inactive | AML12 tox img inactive
CCC(Sc1nc2ccsc2c(=O)n1-c1ccc(Cl)c(C)c1)C(=O)NCc1ccco1 (centres undefined)	Lipid droplet 54 | Hep lipid conf 64 | AML12 tox img inactive
CCOc1ccc(C(C)NC(=O)Cc2ccccc2F)cc1OCC (centres undefined)	Lipid droplet 50 | Hep lipid conf 93 | AML12 tox img inactive | AML12 tox ATP inactive
O=C(COC(=O)c1ccc2[nH]c3c(c2c1)CCCC3)Nc1ccccc1Cl	none
c1ccc2nc(N3CCN(Cc4ccc5c(c4)OCO5)CC3)cnc2c1	Lipid droplet 50 | Hep lipid conf inactive | AML12 tox img inactive
CCOc1ccc(C(C)NC(=O)Cc2ccccc2)cc1OCC (centres undefined)	Lipid droplet 53 | Hep lipid conf 73 | AML12 tox img inactive | AML12 tox ATP inactive
CCOc1ccc(C(=O)OCC(=O)Nc2nc(OC)cc(OC)n2)cc1OCC	Lipid droplet 64 | Hep lipid conf 102 | AML12 tox img inactive | AML12 tox ATP inactive
CCCSC(=O)N(CC)CC(=O)Nc1c(CC)cccc1CC	Lipid droplet 64 | Hep lipid conf 90 | AML12 tox img inactive | AML12 tox ATP inactive
CCOc1cccc(CN2CCC(n3nccc3NC(=O)C3CC3)CC2)c1O	none
CCOc1ccc2c(c1)-c1c(ssc1=S)C(C)(C)N2C(=O)CSC1=NCCS1	Lipid droplet 54 | Hep lipid conf inactive | AML12 tox img inactive
CCNc1nc(N)c(C(=O)c2ccc(Cl)s2)s1	Lipid droplet 52 | Hep lipid conf inactive | AML12 tox img inactive
